Experimental data: ChEMBL document CHEMBL1926614, “Substituted thiazoles V. synthesis and antitumor activity of novel thiazolo[2,3-b]quinazoline and pyrido[4,3-d]thiazolo[3,2-a]pyrimidine analogues” (2012)

What was measured:
Format in all cases: functional
CCRF-CEM = assay: Growth inhibition of human CCRF-CEM cells at 10 uM after 48 hrs by coulter counting; conditions: read-out: GI
How it was run: (§1)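 Single-dose primary screen across the full NCI 60-cell-line panel. Stocks were made in DMSO and diluted in PBS to a final DMSO below 1%. Cultures at 6 × 10⁴ cells/ml were run in duplicate wells alongside PBS/DMSO vehicle controls at 37 °C in humidified 5% CO₂. Data were expressed as percent growth of treated cells.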

IGROV-1 = assay: Growth inhibition of human IGROV1 cells at 10 uM after 48 hrs by coulter counting; conditions: IGROV-1, 48 h, read-out: GI; how it was run: as §1
HCC 2998 = assay: Growth inhibition of human HCC2998 cells at 10 uM after 48 hrs by coulter counting; conditions: HCC 2998, 48 h, read-out: GI; how it was run: as §1
HOP-62 = assay: Growth inhibition of human HOP62 cells at 10 uM after 48 hrs by coulter counting; conditions: HOP-62, 48 h, read-out: GI; how it was run: as §1
UO-31 = assay: Growth inhibition of human UO31 cells at 10 uM after 48 hrs by coulter counting; conditions: UO-31, 48 h, read-out: GI
How it was run: (§2)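 Single-dose screen in the NCI 60 human tumor cell line panel (nine subpanels). Compounds dissolved in DMSO and diluted in phosphate buffered saline, keeping final DMSO below 1%. Added in duplicate wells to cells at 6 × 10⁴ cells/ml. Controls held PBS and DMSO at matching dilutions. Incubated at 37 °C, humidified, 5% CO₂. Reported as percent growth of treated cells.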

OVCAR-4 = assay: Growth inhibition of human OVCAR4 cells at 10 uM after 48 hrs by coulter counting; conditions: OVCAR-4, 48 h, read-out: GI; how it was run: as §1
A498 = assay: Growth inhibition of human A498 cells at 10 uM after 48 hrs by coulter counting; conditions: A498, 48 h, read-out: GI; how it was run: as §1
SK-MEL-28 = assay: Growth inhibition of human SK-MEL-28 cells at 10 uM after 48 hrs by coulter counting; conditions: SK-MEL-28, 48 h, read-out: GI; how it was run: as §1
HT-29 = assay: Growth inhibition of human HT-29 cells at 10 uM after 48 hrs by coulter counting; conditions: HT-29, 48 h, read-out: GI; how it was run: as §1
UACC-257 = assay: Growth inhibition of human UACC257 cells at 10 uM after 48 hrs by coulter counting; conditions: UACC-257, 48 h, read-out: GI; how it was run: as §2
SK-MEL-2 = assay: Growth inhibition of human SK-MEL-2 cells at 10 uM after 48 hrs by coulter counting; conditions: SK-MEL-2, 48 h, read-out: GI; how it was run: as §1
SF-268 = assay: Growth inhibition of human SF268 cells at 10 uM after 48 hrs by coulter counting; conditions: SF-268, 48 h, read-out: GI; how it was run: as §1
SNB-75 = assay: Growth inhibition of human SNB75 cells at 10 uM after 48 hrs by coulter counting; conditions: SNB-75, 48 h, read-out: GI; how it was run: as §1
RPMI-8226 = assay: Growth inhibition of human RPMI8226 cells at 10 uM after 48 hrs by coulter counting; conditions: RPMI-8226, 48 h, read-out: GI; how it was run: as §1
NCI-H522 = assay: Growth inhibition of human NCI-H522 cells at 10 uM after 48 hrs by coulter counting; conditions: NCI-H522, 48 h, read-out: GI; how it was run: as §1
NCI-H23 = assay: Growth inhibition of human NCI-H23 cells at 10 uM after 48 hrs by coulter counting; conditions: NCI-H23, 48 h, read-out: GI; how it was run: as §1
MDA-MB-435 = assay: Growth inhibition of human MDA-MB-435 cells at 10 uM after 48 hrs by coulter counting; conditions: MDA-MB-435, 48 h, read-out: GI; how it was run: as §1
MOLT-4 = assay: Growth inhibition of human MOLT4 cells at 10 uM after 48 hrs by coulter counting; conditions: MOLT-4, 48 h, read-out: GI; how it was run: as §1
BT-549 = assay: Growth inhibition of human BT549 cells at 10 uM after 48 hrs by coulter counting; conditions: BT-549, 48 h, read-out: GI; how it was run: as §1
EKVX = assay: Growth inhibition of human EKVX cells at 10 uM after 48 hrs by coulter counting; conditions: read-out: GI; how it was run: as §1
SNB-19 = assay: Growth inhibition of human SNB19 cells at 10 uM after 48 hrs by coulter counting; conditions: SNB-19, 48 h, read-out: GI; how it was run: as §1
T47D = assay: Growth inhibition of human T47D cells at 10 uM after 48 hrs by coulter counting; conditions: read-out: GI; how it was run: as §2
KM12 = assay: Growth inhibition of human KM12 cells at 10 uM after 48 hrs by coulter counting; conditions: KM12, 48 h, read-out: GI; how it was run: as §1
SK-MEL-5 = assay: Growth inhibition of human SK-MEL-5 cells at 10 uM after 48 hrs by coulter counting; conditions: SK-MEL-5, 48 h, read-out: GI; how it was run: as §1
MCF7 = assay: Growth inhibition of human MCF7 cells at 10 uM after 48 hrs by coulter counting; conditions: MCF7, 48 h, read-out: GI; how it was run: as §1
NCI/ADR-RES = assay: Growth inhibition of human NCI/ADR-RES cells at 10 uM after 48 hrs by coulter counting; conditions: read-out: GI; how it was run: as §1
ACHN = assay: Growth inhibition of human ACHN cells at 10 uM after 48 hrs by coulter counting; conditions: read-out: GI; how it was run: as §1
HL-60(TB) = assay: Growth inhibition of human HL-60(TB) cells at 10 uM after 48 hrs by coulter counting; conditions: HL-60, 48 h, read-out: GI
How it was run: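 Test compound was dissolved in DMSO and diluted in phosphate-buffered saline to a final DMSO level below 1%. Dilutions were plated in duplicate with cell culture at 6 × 10⁴ cells/ml. Vehicle controls held PBS and DMSO at matching dilutions. Incubation was at 37 °C, humidified, under 5% CO₂. Data were reported as percent growth of treated cells.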

UACC-62 = assay: Growth inhibition of human UACC62 cells at 10 uM after 48 hrs by coulter counting; conditions: UACC-62, 48 h, read-out: GI; how it was run: as §2
U-251 = assay: Growth inhibition of human U251 cells at 10 uM after 48 hrs by coulter counting; conditions: U-251, 48 h, read-out: GI; how it was run: as §2
HCT-116 = assay: Growth inhibition of human HCT116 cells at 10 uM after 48 hrs by coulter counting; conditions: HCT-116, 48 h, read-out: GI; how it was run: as §1
SF-295 = assay: Growth inhibition of human SF295 cells at 10 uM after 48 hrs by coulter counting; conditions: SF-295, 48 h, read-out: GI; how it was run: as §1
NCI-H460 = assay: Growth inhibition of human NCI-H460 cells at 10 uM after 48 hrs by coulter counting; conditions: NCI-H460, 48 h, read-out: GI; how it was run: as §1
SF-539 = assay: Growth inhibition of human SF539 cells at 10 uM after 48 hrs by coulter counting; conditions: SF-539, 48 h, read-out: GI; how it was run: as §1
DU-145 = assay: Growth inhibition of human DU145 cells at 10 uM after 48 hrs by coulter counting; conditions: DU-145, 48 h, read-out: GI; how it was run: as §1
M14 = assay: Growth inhibition of human M14 cells at 10 uM after 48 hrs by coulter counting; conditions: M14, 48 h, read-out: GI; how it was run: as §1
NCI-H226 = assay: Growth inhibition of human NCI-H226 cells at 10 uM after 48 hrs by coulter counting; conditions: NCI-H226, 48 h, read-out: GI; how it was run: as §1
CAKI-1 = assay: Growth inhibition of human Caki1 cells at 10 uM after 48 hrs by coulter counting; conditions: CAKI-1, 48 h, read-out: GI; how it was run: as §1
[1] = Growth inhibition of human NCI-322M cells at 10 uM after 48 hrs by coulter counting; conditions: read-out: GI; how it was run: as §1
LOX IMVI = assay: Growth inhibition of human LOXIMVI cells at 10 uM after 48 hrs by coulter counting; conditions: read-out: GI; how it was run: as §1
A549 = assay: Growth inhibition of human A549 cells at 10 uM after 48 hrs by coulter counting; conditions: A549, 48 h, read-out: GI; how it was run: as §1
K562 = assay: Growth inhibition of human K562 cells at 10 uM after 48 hrs by coulter counting; conditions: K562, 48 h, read-out: GI; how it was run: as §1

C1=CN2C(=NC3=C(CCC/C3=C\c3ccccc3)C2c2ccccc2)S1 (configuration not stated)
inhibition of growth at 10 µM (CCRF-CEM): > 10%
inhibition of growth at 10 µM (IGROV-1): > 10%
inhibition of growth at 10 µM (HCC 2998): > 10%
inhibition of growth at 10 µM (HOP-62): > 10%
inhibition of growth at 10 µM (UO-31): 21.4%
inhibition of growth at 10 µM (OVCAR-4): > 10%
inhibition of growth at 10 µM (A498): > 10%
inhibition of growth at 10 µM (SK-MEL-28): > 10%
inhibition of growth at 10 µM (HT-29): > 10%
inhibition of growth at 10 µM (UACC-257): > 10%
inhibition of growth at 10 µM (SK-MEL-2): > 10%
inhibition of growth at 10 µM (SF-268): > 10%
inhibition of growth at 10 µM (SNB-75): > 10%
inhibition of growth at 10 µM (RPMI-8226): > 10%
inhibition of growth at 10 µM (NCI-H522): > 10%
inhibition of growth at 10 µM (NCI-H23): > 10%
inhibition of growth at 10 µM (MDA-MB-435): > 10%
inhibition of growth at 10 µM (MOLT-4): > 10%
inhibition of growth at 10 µM (BT-549): > 10%
inhibition of growth at 10 µM (EKVX): > 10%
inhibition of growth at 10 µM (SNB-19): > 10%
inhibition of growth at 10 µM (T47D): > 10%
inhibition of growth at 10 µM (KM12): > 10%
inhibition of growth at 10 µM (SK-MEL-5): > 10%
inhibition of growth at 10 µM (MCF7): > 10%
inhibition of growth at 10 µM (NCI/ADR-RES): > 10%
inhibition of growth at 10 µM (ACHN): > 10%
inhibition of growth at 10 µM (HL-60(TB)): > 10%
inhibition of growth at 10 µM (UACC-62): > 10%
inhibition of growth at 10 µM (U-251): > 10%
inhibition of growth at 10 µM (HCT-116): > 10%
inhibition of growth at 10 µM (SF-295): > 10%
inhibition of growth at 10 µM (NCI-H460): > 10%
inhibition of growth at 10 µM (SF-539): > 10%
inhibition of growth at 10 µM (DU-145): > 10%
inhibition of growth at 10 µM (M14): > 10%
inhibition of growth at 10 µM (NCI-H226): > 10%
inhibition of growth at 10 µM (CAKI-1): > 10%
inhibition of growth at 10 µM [1]: > 10%
inhibition of growth at 10 µM (LOX IMVI): > 10%
inhibition of growth at 10 µM (A549): > 10%
inhibition of growth at 10 µM (K562): > 10%
